Data reported in PubChem BioAssay AID504382 (The Scripps Research Institute Molecular Screening Center, 2011).
Out of some 2,500 compounds screened, about 460 (18%) were called active.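 The calls were made as follows: active = mean activation above a cutoff of low control average plus 3 SD from the earlier screen (cut at about 12% in these data); inactive = the rest.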 A selection follows.

Test: compound fluorescence interference without thin filaments, confirmation, artefact control for cardiac RTF calcium sensitizer project, biochemical (AID 504382)
Conditions: IANBD fluorescence interference counterscreen, buffer, EC20 Ca2+; at 7.2 µM; hits give high values
In short: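 timing = compound incubation 15 min at 25 °C before fluorescence reading | technique = fluorescence at 480 nm excitation, 540 nm emission | evaluation = interference relative to controls | replication = triplicate wells per compound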

| SMILES | fluorescence artifact activation |
| --- | --- |
| CCN(CC)C(=O)c1ccc(NC(=O)COc2ccc([N+](=O)[O-])cc2Cl)cc1 | 0.19% (inactive) |
| CN1C(=O)C(=Cc2ccc(N3CCCCCC3)o2)C(=O)N(C)C1=S | 35.9% (active) |
| OC12CCCCC1C(c1ccccc1)NCC2 (stereo not drawn) | 0.14% (inactive) |
| COCCOC(=O)c1c(N)n(Cc2ccco2)c2nc3ccccc3nc12 | -0.01% (inactive) |
| O=C1NC(=O)N(c2ccc3c(c2)OCO3)C(=O)/C1=C/c1ccc(N2CCCC2)o1 | 0.12% (inactive) |
| O=C(CN1CCN(c2ccccc2F)CC1)Nc1cccnc1Cl | 6.53% (inactive) |
| CC1(C)OC(c2ccccc2)=C/C(=C/C=C2C(=O)NC(=O)NC2=O)O1 | 0.3% (inactive) |
| CN1C(=O)/C(=C\c2ccc(N3CCCCC3)o2)C(=O)NC1=S | 0.13% (inactive) |
| Cc1ccc(-n2c(O)c(C=NCC3CCCO3)c(=O)[nH]c2=O)c(C)c1 (stereo not drawn) | 0.07% (inactive) |
| Cc1ccc(C)c(Cn2c(C(=O)O)c(C=O)c3ccccc32)c1 | 0.2% (inactive) |
| CN1C[C@H](CO)C=C2c3cccc4[nH]cc(c34)C[C@H]21 | 0.35% (inactive) |
| Cc1ccc(/C=C2/Sc3ccc(C(=O)N4CCC5(CC4)OCCO5)cc3NC2=O)cc1 | 38.7% (active) |
| O=[N+]([O-])c1ccc(N2CCCCCC2)c2nonc12 | 6.24% (inactive) |
| CCCc1cc(=O)oc2cc(OCC(=O)N3C[C@H]4C[C@@H](C3)c3cccc(=O)n3C4)ccc12 | 36.4% (active) |
| CCCCn1c(O)c(C(=O)/C=C/c2c[nH]c3ccccc23)c(=O)[nH]c1=O | 3% (inactive) |
| C=Cn1ccnc1P(=S)(c1nccn1C=C)c1nccn1C=C | 6.72% (inactive) |
| CC1=NCCc2c1[nH]c1cc(O)ccc21 | 0.1% (inactive) |
| N#CC(C#N)=Cc1ccc(C=C(C#N)C#N)cc1 | 0.08% (inactive) |
| Cn1c(O)c(/C=C/C=Nc2ccccc2)c(=O)n(C)c1=O | -0.08% (inactive) |
| Cc1cc(C)c(Cn2c(C(=O)O)c(C=O)c3ccccc32)c(C)c1 | 0.05% (inactive) |

| SMILES | fluorescence artifact activation |
| --- | --- |
| Cc1cccc(N2C(=O)/C(=C/c3ccc(N4CCN(C)CC4)o3)C(=O)NC2=S)c1C | 0.2% (inactive) |
| CCOC(=O)c1ccccc1C(=O)OCC | 1510% (active) |
| CN1CCN(Cc2cn(C)c3ccccc23)CC1CCO (stereo not drawn) | 10.6% (inactive) |
| CC1=C[C@@H]2c3cccc4[nH]cc(c34)C[C@H]2N(C)C1 | 14.5% (active) |
| CCCCN1C(=O)NC(=O)C2(Cc3ccccc3N3CCOCC32)C1=O (stereo not drawn) | -0.11% (inactive) |
| CCN(CC)CCCOC(=O)C(OC(C)C)(c1ccccc1)c1ccccc1 | 17.1% (active) |
| COc1ccc(N2C(=O)/C(=C/c3ccc(N(C)C)o3)C(=O)NC2=S)cc1 | 92% (active) |
| O=c1[nH]c(=S)n(-c2ccccc2Cl)c(O)c1C=NCCN1CCNCC1 | 660% (active) |
| CCCCCCC(=O)N/N=C/c1c(O)n(CCc2ccccc2)c(=O)[nH]c1=O | 0.04% (inactive) |
| CN(C)P(=O)(CCl)Nc1ccccc1 (stereo not drawn) | 10% (inactive) |
| CN1CCc2cc3c(c4c2C1Cc1ccccc1-4)OCO3 (stereo not drawn) | 0.18% (inactive) |
| CCN1C(=O)C(=Cc2ccc(N3CCOCC3)o2)C(=O)N(CC)C1=S | 0.14% (inactive) |
| NC(=O)c1c(NC(=O)c2ccc(S(=O)(=O)N(CCCl)CCCl)cc2)sc2c1CCCCC2 | 0.08% (inactive) |
| CN1C(=O)C(=Cc2sc(=O)n(-c3ccccc3)c2N2CCCCC2)C(=O)N(C)C1=O | -0.07% (inactive) |
| O=c1[nH]c(=O)n(C2CCCCC2)c(O)c1/C=C/C=Nc1ccccc1 | 0.28% (inactive) |
| Cc1cccc(-n2c(O)c(/C=C/C=Nc3ccccc3)c(=O)[nH]c2=O)c1 | 59.9% (active) |
| CCN(CC)c1ccc(N=Cc2c(O)n(Cc3ccco3)c(=O)[nH]c2=O)cc1 | 0.1% (inactive) |
| CN1CCN(c2ccc(/C=C3\C(=O)NC(=S)N(c4cccc(Br)c4)C3=O)o2)CC1 | -0.01% (inactive) |
| Cc1ccccc1N1C(=O)NC(=O)/C(=C/c2ccc(N3CCOCC3)o2)C1=O | 14.1% (active) |
| O=c1[nH]c(=O)n(Cc2ccc(F)cc2)c(O)c1/C=N/Nc1ccccc1 | 6.04% (inactive) |

| SMILES | fluorescence artifact activation |
| --- | --- |
| CCN(CC)c1ccc(/C=C/[N+](=O)[O-])cc1 | 3.43% (inactive) |
| CN1C(=O)C(=Cc2ccc(N3CCOCC3)o2)C(=O)N(C)C1=O | 16.2% (active) |
| Cc1ccc(N2C(=O)NC(=O)/C(=C\c3ccoc3)C2=O)cc1 | 0.07% (inactive) |
| O=C(O)C1=CC2c3ccccc3C1c1ccccc12 | 0.01% (inactive) |
| CCN(CC)c1ccc(C=C2C(=O)N(C)C(=S)N(C)C2=O)o1 | -0.01% (inactive) |
| CNS(=O)(=O)c1ccc(N=Cc2c(O)n(-c3ccccc3)c(=O)[nH]c2=O)cc1 | 8.1% (inactive) |
| Cc1cc(N(CCCl)CCCl)ccc1C=Cc1ccncn1 | 3.44% (inactive) |
| CCN1C[C@]2(CO)CC[C@H](OC)[C@@]34C5C[C@H]6[C@H](OC)C5[C@](O)(C[C@H]6OC)[C@@H](C(OC)C23)[C@@H]14 (stereo partly drawn) | 2.26% (inactive) |
| Cc1cccc(N2C(=O)NC(=O)/C(=C\c3ccc4c(c3)CCCN4Cc3ccccc3)C2=O)c1 | 0.72% (inactive) |
| CC(C)C[C@H]1C(=O)N2CCC[C@H]2[C@]2(O)O[C@](NC(=O)[C@@H]3C=C4c5cccc6[nH]cc(c56)C[C@H]4N(C)C3)(C(C)C)C(=O)N12 | 0.12% (inactive) |
| CCOc1ccc(N2C(=O)NC(=O)/C(=C\c3ccc(N4CCCCC4)o3)C2=O)cc1 | 51.4% (active) |
| O=Cc1c(C(=O)O)n(Cc2ccc(Cl)cc2)c2ccccc12 | 0.14% (inactive) |
| COc1cc(/C=C2/C(=O)NC(=O)N(c3ccc(C)cc3)C2=O)cc(OC)c1OC | 0.06% (inactive) |
| CCN(CC)c1ccc(/C=C2\C(=O)NC(=S)N(C)C2=O)o1 | 7.26% (inactive) |
| O=C1NC(=O)C(=Cc2cn(CCOc3ccc4c(c3)OCO4)c3ccccc23)C(=O)N1 | 1.05% (inactive) |
| CC(C)n1c(=O)c(C=Nc2cccc([N+](=O)[O-])c2)c(O)n(CCc2ccccc2)c1=O | 1.6% (inactive) |
| O=C1NC(=S)SC1=Cc1ccc(N(CCCl)CCCl)cc1 | -0.09% (inactive) |
| C=CCN1C(=O)/C(=C\c2ccc(N3CCOCC3)o2)C(=O)NC1=S | 0.23% (inactive) |
